Reference: PubChem BioAssay AID1556 (The Scripps Research Institute Molecular Screening Center, 2009)
About 1,300 (0.45%) of roughly 290,000 compounds were called active. Many of the other results were omitted from the sample, so actives are more common in it than they were. Unmarked numbers belong to inactive results.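 The calls were made as follows: active = inhibition above the mean plus 3 SD of all compounds in the same screening run (cut at about 4.5% in these data); inactive = the rest.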

tested on: metallo-beta-lactamase IMP-1 (Pseudomonas aeruginosa); assay: IMP-1 metallo-beta-lactamase inhibitors, primary screen, biochemical, epi-absorbance readout, Pseudomonas aeruginosa enzyme (AID 1556); conditions: purified IMP-1, nitrocefin hydrolysis, epi-absorbance fluorescence; at 5.6 µM; stronger effect = higher value;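 also: 0% = IMP-1 with DMSO and 100% = DMSO wells lacking enzyme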
Summary of the method: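 Assay system: purified IMP-1; Quantity: IMP-1 0.2 nM before substrate addition; Medium: HEPES buffer pH 7.1 with ZnSO4 and Brij 35; Incubation: 15 min enzyme–compound preincubation, then 25 min nitrocefin reaction, 25 °C; Signal: fluorescence quenching readout, ex 480/em 530 nm; Controls: DMSO with and without IMP-1; Repeats: singlicate testing.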

| Compound | inhibition |
| --- | --- |
| O=C(NCc1cccc(Cl)c1)C1CCN(c2nnc(N3CCCC3=O)s2)CC1 | -2.2% |
| O=C(/C=C/c1ccco1)Nc1cccc(-c2nc3ccccc3[nH]2)c1 | -2.53% |
| C[C@@H]1CC[C@@]2(OC1)O[C@H]1C[C@H]3[C@@H]4CC=C5C[C@@H](O)[C@H](O)C[C@]5(C)C4CC[C@]3(C)[C@H]1[C@@H]2C (stereo partly specified) | -4.13% |
| O=C(c1cc(COc2cccc(C(F)(F)F)c2)on1)N1CCSCC1 | -1.37% |
| COc1ccc(C(CC(=O)c2ccccc2)S(=O)(=O)c2ccccc2)cc1 (stereo unspecified) | -1.87% |
| Cc1cc(=O)oc2cc(OCC(=O)Nc3nnc(C4CC4)s3)ccc12 | -1.51% |
| O=C(Nc1ccccc1Cc1ccccc1)c1ccc2c(c1)SC1=NS(=O)(=O)CCN12 | -3.52% |
| O=C(Nc1ccc([N+](=O)[O-])cc1)C1CC12CCC2 (stereo unspecified) | -0.64% |
| Cc1oc2c(F)c(F)c(F)c(F)c2c1S(=O)(=O)Nc1cccc(C(F)(F)F)c1 | -0.74% |
| O=C1c2ccccc2C(=O)N1c1cccc2ccccc12 | -2.06% |
| O=C(CN1CCOc2ccccc21)N1CCC(Cc2ccccc2)CC1 | -0.27% |
| Cc1cccc(NS(=O)(=O)c2ccc([N+](=O)[O-])cc2)n1 | -1.07% |
| COc1cccc(NC(=O)Cn2c3ccccc3c3nc4n(c(=O)c32)CCS4)c1 | -2.36% |
| COc1ccc(NC(=O)CCN2C(=O)/C(=C/c3ccc4c(c3)OCO4)SC2=S)cc1 | -3.16% |
| CCCc1cc(=O)oc2c(C)c(OCC(=O)N3CCC(C(=O)O)CC3)ccc12 | -2.1% |
| O=C(NCCCc1ccccc1)C(=O)NCC1OCCN1S(=O)(=O)c1ccccc1 (stereo unspecified) | -6.52% |
| CC(=O)NC1=NC(=O)CS1 | 12.7% (active) |
| COc1ccc(Cl)cc1NC(=O)CCS(=O)(=O)c1cc2c(cc1C)NC(=O)CO2 | -3.94% |
| Cc1ccnc(NC(=O)CCNS(=O)(=O)c2ccc(C)c(C)c2)c1 | -3.48% |
| CCOCCCNC(=S)Nc1ccc2nc(N3CCN(CC)CC3)cc(C)c2c1 | -2% |
| CCC(=C/c1sc2ccc3ccccc3c2[n+]1C)/C=C1\Sc2ccc3ccccc3c2N1C | 17.3% (active) |
| C[n+]1ccc(/C=C/c2c[nH]c3ccccc23)cc1 | 11.3% (active) |
| COc1ccc(CCNC(=O)c2cnc(Cl)c(Cl)c2)cc1 | -2.17% |

| Compound | inhibition |
| --- | --- |
| Cc1ccc(Oc2nc(-c3ccccn3)nc3ccccc23)cc1 | -3.21% |
| CCc1ccccc1NC(=O)CCOc1ccccc1 | -1.54% |
| COC(=O)c1cc(C(=O)NC(C)C2CC3CCC2C3)cc([N+](=O)[O-])c1 (stereo unspecified) | -3.23% |
| COc1ccc(C(=O)O/N=C(\N)c2ccccn2)cc1[N+](=O)[O-] | -0.21% |
| O=C(COC(=O)c1c2c(nc3ccccc13)/C(=C\c1cccs1)CCC2)Nc1ccccc1Cl | -3.13% |
| Cc1cc(C)c2cc(CN(Cc3nnnn3Cc3ccc(F)cc3)C3CCCC3)c(=O)[nH]c2c1 | 6.27% (active) |
| Cc1cccc(NC(=O)Cn2c(=O)n(Cc3ccccc3)c(=O)c3c(C)c(C)sc32)c1 | -3.05% |
| CC1(C)CC(=O)CC2(C1)NCC(c1ccccc1Cl)c1c2[nH]c2ccccc12 (stereo unspecified) | -5.43% |
| Nc1nc(-c2ccccc2)cc(-c2ccccc2)n1 | -4.04% |
| CCC1=C/C(=C\c2ccc3c(c2)OCO3)C(=O)S1 | 6.67% (active) |
| Cc1snc(SCc2c(F)cccc2Cl)c1C#N | -3.78% |
| CCc1ccc(NC(=O)Cn2nnc(C(=O)NCc3ccc4c(c3)OCO4)c2N)cc1 | 0.66% |
| N#Cc1ccc(-c2nc3cc(C#N)c(C#N)cc3nc2-c2ccccc2)cc1C#N | -3.53% |
| O=C(CN1CCN(c2ccc(O)cc2)CC1)Nc1ccc(-c2ccccc2)cc1 | -3.22% |
| COc1ccccc1C(=O)N(Cc1ccc(C)o1)C1CCS(=O)(=O)C1 (stereo unspecified) | -3.51% |
| COc1cc(Br)cc(/C=N/c2ncn[nH]2)c1O | 7.88% (active) |
| Cc1c(CCC(=O)O)c(=O)oc2cc(OCc3ccc(Br)cc3)ccc12 | -4.45% |
| Cc1ccccc1CNC(=O)CCC(=O)N1Cc2ccccc2Oc2ncccc21 | -3.43% |
| CC(=O)c1ccc(N2CCN(C(=O)CCNC(=O)Cn3ccc4ccccc4c3=O)CC2)cc1 | -0.18% |
| COc1cccc(OCC(=O)NNC(=O)c2cnccn2)c1 | -3% |
| Oc1ccc(Br)cc1C=Nc1ccc2[nH]ncc2c1 | -1.06% |
| COc1ccc(C(=O)NNC(=O)c2cnccn2)cc1[N+](=O)[O-] | 5.35% (active) |
| COc1cc(NC(=O)c2ccc3c(c2)OCO3)ccc1NC(=O)c1cccs1 | -2.83% |

| Compound | inhibition |
| --- | --- |
| Cc1cccc2c1cnn2C(=O)CCC(=O)NC1CCCCC1 | -3.55% |
| Cc1c(CCC(=O)O)c(=O)oc2c(C)c(OCc3ccccc3Cl)ccc12 | 11.5% (active) |
| Cn1cccc1/C=C1\SC(=O)N(CC(=O)Nc2ccc(F)cc2)C1=O | -1.78% |
| CCOC(=O)Nc1ccc2c(c1)N(C(=O)CCCl)c1ccccc1[S@]2=O | -1.86% |
| Cc1nc(CN(C)C(=O)CC2C(=O)NCCN2Cc2ccc(F)cc2)cs1 (stereo unspecified) | -2.3% |
| CCCNC(=O)CSc1nc(Cc2ccccc2)nc2ccccc12 | -3.79% |
| COc1ccc(/C=C2\SC(=S)N(CCC(=O)Nc3ccccn3)C2=O)cc1OC | -4.91% |
| CS(=O)(=O)N1CCN(C(=O)CSc2ccccc2)CC1 | -2.52% |
| CCCOC1CCCN(C(=O)c2cc(COc3cncc(Cl)c3)on2)C1 (stereo unspecified) | -0.48% |
| CCCSc1nc2sc3c(c2c(=O)n1-c1ccc(OC)cc1)CCN(C)C3 | -1.47% |
| O=C(NCCCN1CCCCCC1)C1CC(=O)N(C2CCCC2)C1 (stereo unspecified) | 6.55% (active) |
| Cc1cc2nc3c(=O)n(Cc4ccccc4)c(=O)[nH]c3nc2cc1N | 9.26% (active) |
| CC1CC(C)CN(C(=O)CSc2ccsc2[N+](=O)[O-])C1 (stereo unspecified) | -2.57% |
| CCCc1cc(=O)oc2c(C)c(OCC(=O)Nc3ccccn3)ccc12 | 12.4% (active) |
| NS(=O)(=O)c1ccc(NC(=O)COC(=O)c2cc3ccccc3oc2=O)cc1 | -1.27% |
| CC1=C(C(=O)OCC2CCCCC2)C(c2ccc(F)cc2)NC(=O)N1 (stereo unspecified) | 28.3% (active) |
| CCOc1ccc(-n2c(SCC(=O)OC)nc3sc4c(c3c2=O)CCN(C)C4)cc1 | 1.15% |
| COc1cc(C(=S)N2CCOCC2)cc(OC)c1OC(=O)c1ccc([N+](=O)[O-])cc1[N+](=O)[O-] | -5.07% |
| CCOc1ccc(NC(=O)N2CCN(CC)CC2)cc1 | -1.66% |
| CCOC(=O)c1csc(NC(=O)Nc2cccc(OC)c2)n1 | 15.1% (active) |
| O=C(Nc1ccccc1)c1ccco1 | -3.16% |
| CCCCc1nc(NCCN)c(C#N)c2c1CSC(C)(C)C2 | -1.69% |
| COC(=O)c1nc(NC(=O)c2ccc(Cl)cc2)n[nH]1 | 7.73% (active) |

| Compound | inhibition |
| --- | --- |
| Cc1cc(NC(=O)Nc2ccccc2[N+](=O)[O-])no1 | -1.98% |
| Cc1ccnc(NC(=O)c2ccco2)n1 | 29.4% (active) |
| NC(=O)c1ccc(NC(=O)COC(=O)c2c3c(nc4ccccc24)/C(=C\c2ccc4c(c2)OCO4)CCC3)cc1 | 19.6% (active) |
| Cc1cc([N+](=O)[O-])ccc1NC(=O)c1ccc(NC(=O)C(C)C)cc1 | -0.19% |
| COc1ccc(C2=NS(=O)(=O)N(C)C(C(=O)N3CCCCC3)=C2)cc1 | -5.03% |
| COCc1c(C(=O)N/N=C\c2cccnc2)nnn1-c1nonc1N | -2.01% |
| COc1ccc(-n2c(=O)[nH]c3cc(C(=O)NCCc4ccc(OC)c(OC)c4)ccc3c2=O)c(OC)c1 | -0.95% |
| CNC(=S)NNC(=O)c1cccn(Cc2ccccc2)c1=O | -3.24% |
| COCCOC(=O)C1=C(C)NC(=O)NC1c1ccc(Cl)cc1 (stereo unspecified) | -2.42% |
| CCOc1ccc(NC(=O)N2CC=C(n3c(=O)[nH]c4ccccc43)CC2)cc1 | 6.24% (active) |
| O=C(O)c1ccc2c3c(cccc13)C(=O)N(OS(=O)(=O)c1ccccc1)C2=O | -1.83% |
| CCn1c(=S)sc2c(=O)n(CC(=O)Nc3ccc(OC)cc3)c(C)nc21 | -1.8% |
| COc1ccc(NC(=O)CN2C(=O)COc3ccc(S(=O)(=O)N4CCOCC4)cc32)cc1 | -3.61% |
| C/C(=N\Nc1ccc(S(N)(=O)=O)cc1[N+](=O)[O-])c1cccs1 | 21.1% (active) |
| CCCOc1ccc(-c2c(C(=O)N/N=C/c3ccco3)nnn2-c2nonc2N)cc1 | -3.51% |
| C=CCNC(=O)COc1coc(CN2CCN(Cc3ccccc3)CC2)cc1=O | 2.52% |
| CC(C)N(C(=O)Cn1cc(S(=O)(=O)CC(=O)N2CCOCC2)c2ccccc21)C(C)C | 1.49% |
| CCc1ccc(OCC(=O)NCC(c2ccc(Cl)cc2)N2CCCCC2)cc1 (stereo unspecified) | -1.02% |
| COc1cccc(CSc2nc3nc(C)cc(C)n3n2)c1 | -1.34% |
| CCOC(=O)CCc1c(C)c2ccc(OCc3nn[nH]n3)c(C)c2oc1=O | -1.75% |
| CC(=O)c1cc2c(cc1NC(=O)Cn1nc(-c3ccc(F)cc3)ccc1=O)OCO2 | -1% |
| CCN(CC(=O)Nc1ccc(S(=O)(=O)N2CCCC2)cc1)CC(=O)Nc1cccc(OC)c1 | 13% (active) |
